Test results taken from ChEMBL document CHEMBL1135632, “Synthesis and investigation of conformationally restricted analogues of lavendustin A as cytotoxic inhibitors of tubulin polymerization” (J Med Chem, 2002).

Assays:
Homo sapiens [1] = organism: Homo sapiens; assay: Cytotoxicity against renal SN12C; assay type: functional
Procedure, shortened: (§1)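 NCI human cancer cell line screen. Compounds were tested from 10^-4 to 10^-8 M, and GI50 was taken as the concentration giving 50% growth inhibition. Agents whose mean graph midpoint across about 55 lines was 10 μM or less on the first determination were assayed a second time, with standard deviations calculated. Agents above 10 μM were not evaluated further.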

Homo sapiens [2] = organism: Homo sapiens; assay: Cytotoxicity against lung HOP-62; assay type: functional; procedure, shortened: as §1
Homo sapiens [3] = organism: Homo sapiens; assay: Cytotoxicity against prostate DU-145; assay type: functional; conditions: DU-145, Prostate gland; procedure, shortened: as §1
Homo sapiens [4] = organism: Homo sapiens; assay: Cytotoxicity against ovarian OVCAR-3; assay type: functional; procedure, shortened: as §1
[5] = (§2) Cytotoxicity against leukemia CCRF-CEM; assay type: functional; conditions: Homo sapiens; procedure, shortened: as §1
Homo sapiens [6] = organism: Homo sapiens; assay: Cytotoxicity against CNS SF-539; assay type: functional; conditions: CNSSF-539; procedure, shortened: as §1
Homo sapiens [7] = organism: Homo sapiens; assay: Cytotoxicity against colon HCT116; assay type: functional; conditions: HCT-116; procedure, shortened: as §1
Homo sapiens [8] = organism: Homo sapiens; assay: Cytotoxicity against melanoma UACC-62; assay type: functional; procedure, shortened: as §1
Homo sapiens [9] = organism: Homo sapiens; assay: Cytotoxicity against breast MDA-MB-435; assay type: functional; procedure, shortened: as §1
Tubulin = Tubulin (Bos taurus, UniProt Q6B856+Q862L2+Q862F3); assay: Inhibition of tubulin polymerization at concentration 10 uM; assay type: functional
[10] = as §2; assay type: cell-based; conditions: human, CCRF-CEM leukemia cells
Tubulin (Bos taurus) = assay: Inhibition of tubulin polymerization at concentration 10 uM

Row | Compound | GI50 (Homo sapiens [1]) | GI50 (Homo sapiens [2]) | GI50 (Homo sapiens [3]) | GI50 (Homo sapiens [4]) | GI50 [5] | GI50 (Homo sapiens [6]) | GI50 (Homo sapiens [7]) | GI50 (Homo sapiens [8]) | GI50 (Homo sapiens [9]) | IC50 (Tubulin) | GI50 [10] | IC50 (Tubulin (Bos taurus))
1 | CCCCCCNC(=O)c1cc(NCc2cc(O)ccc2O)ccc1O | 6.1 µM | 19 µM | 15 µM | 4 µM | 0.56 µM | 2.3 µM | 17 µM | 12 µM | 15 µM | 3.6 µM |  | 
2 | O=C(NCCc1ccccc1)c1cc(NCc2cc(O)ccc2O)ccc1O | 18 µM | 20 µM | 16 µM | 7.7 µM | 2.7 µM | 17 µM | 18 µM | 14 µM | 19 µM | 3.6 µM |  | 
3 | Oc1ccc(O)c(CNc2ccc(O)c(/C=C/CCc3ccccc3)c2)c1 | 21.4 µM | 35.4 µM | 18.7 µM | 20.4 µM | 1.1 µM | 16.3 µM | 30.4 µM | 18 µM | 5.7 µM | 7.2 µM |  | 
4 | COc1ccc(NCc2cc(O)ccc2O)c2c1C(=O)N(CCc1ccc(F)cc1)C2 | 20.4 µM | 31.4 µM | 16.1 µM | 8.4 µM | 3.4 µM | 14.4 µM | 20.4 µM | 19.1 µM | 14 µM | 5.9 µM |  | 
5 | O=c1oc2ccc(NCc3cc(O)ccc3O)cc2c(=O)n1CCc1ccc(F)cc1 | 6.6 µM | 17.2 µM | 17.7 µM | 2.8 µM | 0.78 µM | 5.1 µM | 4.2 µM | 7 µM | 4.9 µM | 6.8 µM |  | 
6 | Oc1ccc(O)c(CNc2ccc(O)c(/C=C\CCc3ccccc3)c2)c1 | 17.8 µM | 20.5 µM | 34 µM | 21.9 µM | 0.7 µM | 11.6 µM | 19.3 µM | 15.9 µM | 17.1 µM | 3.7 µM |  | 
7 | O=C1c2c(O)ccc(NCc3cc(O)ccc3O)c2CN1CCc1ccccc1 | 12.9 µM | 26.8 µM | 14.5 µM | 6.2 µM | 2.3 µM | 23.1 µM | 19.9 µM | 10.1 µM | 14.8 µM | 7.4 µM |  | 
8 | O=c1oc2ccc(NCc3cc(O)ccc3O)cc2c(=O)n1CCc1ccccc1 | 9.6 µM | 21.4 µM | 15.3 µM | 3.6 µM |  | 8.9 µM | 4.6 µM | 6 µM | 5.6 µM | 8.3 µM | 1.3 µM | 
9 | CCCCCCn1c(=O)oc2ccc(NCc3cc(O)ccc3O)cc2c1=O | 4.2 µM | 14.8 µM | 13.8 µM | 1.7 µM | 0.27 µM | 2.4 µM | 3.2 µM | 3.2 µM | 3.9 µM | 6 µM |  | 
10 | O=C1c2c(O)ccc(NCc3cc(O)ccc3O)c2CN1CCc1ccc(F)cc1 | 16 µM | 19.6 µM | 24.6 µM | 8.8 µM | 1.8 µM | 14.4 µM | 18.7 µM | 13.3 µM | 15.6 µM | 5.9 µM |  | 
11 | COc1ccc(NCc2cc(O)ccc2O)c2c1C(=O)N(CCc1ccccc1)C2 |  |  |  |  |  |  |  |  |  |  |  | 9.5 µM
12 | O=C(NCCc1ccc(F)cc1)c1cc(NCc2cc(O)ccc2O)ccc1O | 0.58 µM | 0.28 µM | 0.27 µM | 0.15 µM | 0.22 µM | 0.32 µM | 0.33 µM | 0.41 µM | 0.047 µM | 4 µM |  | 
